Data reported in ChEMBL document CHEMBL4014298, “Discovery of a series of 8-(1-phenylpyrrolidin-2-yl)-6-carboxamide-2-morpholino-4H-chromen-4-one as PI3Kβ/δ inhibitors for the treatment of PTEN-deficient tumours” (Bioorg Med Chem Lett, 2017).
≈ marks a conversion by molar mass, not a printed value.

What was measured:
PC-3 = assay: Antitumor activity against PTEN-deficient human PC3 cells xenografted in nude mouse assessed as tumor growth inhibition at 100 mg/kg, po bid relative to control; format: functional; conditions: PC-3, po, read-out: TGI
Summary of the method: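 Nude mice bearing PTEN-deficient PC3 prostate tumour xenografts; compound given orally twice daily (b.i.d.) at 100 or 50 mg/kg over chronic dosing; tumour growth inhibition versus control determined at end of study.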

[1] = Intrinsic clearance in human hepatocytes assessed per million cells; format: ADME, cell-based, Hepatocyte; conditions: read-out: CLH
[2] = Solubility of the compound in aqueous buffer at pH 6.5; format: physicochemical
Summary of the method: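 Solubility from crystalline solid in aqueous buffer, pH 6.5, µg/mL.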

Cytochrome P450 3A4 = Cytochrome P450 3A4 (Homo sapiens, UniProt P08684); assay: Inhibition of CYP3A4 (unknown origin); format: ADME
Chain of Cytochrome P450 3A4 (P08684 whole entry): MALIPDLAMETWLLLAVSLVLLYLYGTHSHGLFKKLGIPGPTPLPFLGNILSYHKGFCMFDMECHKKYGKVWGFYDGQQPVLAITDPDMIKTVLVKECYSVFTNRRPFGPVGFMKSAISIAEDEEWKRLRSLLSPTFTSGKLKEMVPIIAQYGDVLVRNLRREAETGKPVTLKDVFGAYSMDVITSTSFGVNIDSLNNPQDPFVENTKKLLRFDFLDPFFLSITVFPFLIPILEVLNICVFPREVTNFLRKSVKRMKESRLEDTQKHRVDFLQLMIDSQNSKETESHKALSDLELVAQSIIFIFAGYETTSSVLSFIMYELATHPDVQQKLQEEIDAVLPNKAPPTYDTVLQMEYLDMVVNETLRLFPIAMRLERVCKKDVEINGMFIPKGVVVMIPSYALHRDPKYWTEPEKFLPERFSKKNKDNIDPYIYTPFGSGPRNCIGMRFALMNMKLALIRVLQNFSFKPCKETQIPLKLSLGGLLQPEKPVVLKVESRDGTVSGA

hepatocyte CLint [1]: 2.7 to 5 µL/min/1e6 cells | solubility [2]: 230 µg/mL (≈ 438 µM) | IC50 (Cytochrome P450 3A4): > 30 µM
Compound: O=C(c1cc([C@H]2CCCN2c2cc(F)cc(F)c2)c2oc(N3CCOCC3)cc(=O)c2c1)N1CCOCC1
inhibition in vivo at 100 mg/kg (PC-3): 83%
